Measured values taken from ChEMBL document CHEMBL1125583, “Synthesis of an (iodovinyl)misonidazole derivative for hypoxia imaging” (J Med Chem, 1991).

Assays:
[1] = Compound was tested for the partition coefficient between octanol and water.; type: physicochemical
Outline: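 Octanol/water partition: octanol and water mutually pre-saturated for 24 h before the study; compound absorbance read at 318 nm in the water-saturated octanol phase and in the octanol-saturated water phase; coefficient taken as the ratio of the two absorbances.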

EMT6 = test: Anoxic/Oxic uptake ratio was measured in EMT-6 cell line at 3h.; type: functional, cell-based; conditions: Mus musculus
Outline: (§1)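 [131I]-labelled agent at 50 μM in 1 mL medium (25 mM HEPES), rinsed then replaced with fresh labelled medium. Monolayers (exponential or unfed plateau phase) held as thin film at 37 °C under 95% air/5% CO2 (oxic) or 95% N2/5% CO2 (anoxic) for 3 h. Cells trypsinized, gamma-counted, uptake as pmol/10^6 cells. Ratio = anoxic/oxic uptake, three plates.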

Rattus norvegicus = species on record: Rattus norvegicus; test: Anoxic/Oxic uptake ratio was measured in rat myocytes at 3h.; type: functional
Outline: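 Adult rat myocytes from collagenase dissociation, cultured overnight at 37 °C in modified MEM. Thin medium layer with 50 μM [131I]-labelled agent at 37 °C under 95% air/5% CO2 or 95% N2/5% CO2, anoxia confirmed by dithionite/methylene blue indicator. Cells rinsed cold, EtOH-fixed, counted microscopically, scraped and gamma-counted. Uptake as dpm per cells; eight plates.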

CaOs-1 cell line = test: Anoxic/Oxic uptake ratio was measured in CaOs-1 cell line at 3h.; type: functional, cell-based; conditions: Canis lupus familiaris; outline: as §1
V79 = test: Anoxic/Oxic uptake ratio was measured in V-79 cell line at 3h.; type: functional, cell-based; conditions: Cricetulus griseus; outline: as §1
RIF-1 = test: Anoxic/Oxic uptake ratio was measured in RIF-1 cell line at 3h.; type: functional, cell-based; conditions: Mus musculus; outline: as §1

Row | Partition coefficient [1] | SMILES | Uptake ratio (EMT6) | Uptake ratio (Rattus norvegicus) | Uptake ratio (CaOs-1 cell line) | Uptake ratio (V79) | Uptake ratio (RIF-1)
1 | 0.41 | COC[C@H](O)Cn1ccnc1[N+](=O)[O-] | – | – | – | – | –
2 | 2.52 | O=[N+]([O-])c1nccn1C[C@@H](O)C/C=C/I | 11 | 22 | 10.2 | 12.5 | 23.2
3 | 2.87 | COC[C@H](O)Cn1cc(Br)nc1[N+](=O)[O-] | – | – | – | – | –

Row | SMILES | Partition coefficient [1] | Uptake ratio (EMT6) | Uptake ratio (Rattus norvegicus) | Uptake ratio (CaOs-1 cell line) | Uptake ratio (V79) | Uptake ratio (RIF-1)
4 | O=[N+]([O-])c1nccn1C[C@@H](O)CF | 0.4 | 12.6 | 20.3 | 18 | 27.3 | 28.5
